# Reference: ChEMBL document CHEMBL1140944, “A new class of vitamin D analogues that induce structural rearrangement of the ligand-binding pocket of the receptor” (J Med Chem, 2009)
# Positions count from the first letter of the chain named. The source made the active and inactive calls. The rule behind the calls is not given here.
# Experiments:
# [1] = biological target: T1, Vitamin D3 receptor (Homo sapiens) (UniProt P11473); experiment: Antagonist activity at full length human VDR expressed in HEK293 cells overexpressing mouse osteopontin vitamin D-responsive element assessed as inhibition of 1,25-(OH)2D3-induced transcriptional activation after 16 hrs by dual luciferase reporter gene assay; format: functional, cell-based
# T1 sequence (whole entry): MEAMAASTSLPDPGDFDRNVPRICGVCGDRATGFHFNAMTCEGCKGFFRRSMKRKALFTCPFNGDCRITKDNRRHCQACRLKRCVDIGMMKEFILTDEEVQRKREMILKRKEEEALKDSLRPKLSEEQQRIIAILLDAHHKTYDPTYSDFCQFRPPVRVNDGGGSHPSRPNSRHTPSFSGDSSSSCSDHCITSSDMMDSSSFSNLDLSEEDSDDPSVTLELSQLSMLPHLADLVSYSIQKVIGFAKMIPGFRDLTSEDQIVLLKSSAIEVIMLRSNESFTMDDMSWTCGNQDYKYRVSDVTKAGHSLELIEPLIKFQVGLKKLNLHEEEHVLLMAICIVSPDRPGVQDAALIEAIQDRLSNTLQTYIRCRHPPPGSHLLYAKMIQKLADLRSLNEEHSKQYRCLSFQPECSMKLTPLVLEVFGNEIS
# [2] = tested on: HEK293; experiment: Inhibition of 1,25-(OH)2D3-induced CYP24A1 mRNA expression in HEK293 cells at 10^-6 M after 24 hrs by quantitative real time PCR; format: functional, cell-based; settings: Homo sapiens
# How it was run: (§1)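 HEK293 cells were treated for 24 h with 10^-6 M compound, without (12) or with (15) 10^-8 M 1,25-(OH)₂D₃. CYP24A1 mRNA was measured by quantitative real-time RT-PCR and normalized to actin mRNA; mean ± SD of triplicates.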
# [3] = biological target: T1, Vitamin D3 receptor (Homo sapiens); experiment: Agonist activity at full length human VDR expressed in HEK293 cells overexpressing mouse osteopontin vitamin D-responsive element assessed as transcriptional activation after 16 hrs by dual luciferase reporter gene assay; format: functional, cell-based
# [4] = tested on: T2, Vitamin D3 receptor (Homo sapiens), P11473 [H397A]; experiment: Agonist activity at full length human VDR H397A mutant expressed in african green monkey COS7 cells overexpressing mouse osteopontin vitamin D-responsive element assessed as transcriptional activation at 10^-6 M after 16 hrs by dual luciferase reporter gene assay; format: functional, cell-based; settings: COS-7
# T2 sequence (whole entry): T1 sequence (whole entry) with H397A
# How it was run: (§2)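 COS-7 cells in DMEM with 5% FBS, seeded at 2 × 10⁴ per well. After 24 h they were lipofected with the mutant hVDR plasmid (pCMX-hVDR), the SPPx3-TK-Luc reporter (three mouse osteopontin VDREs) and the pRL-CMV control. After 8 h, ligand was added at 10^-6 M, or ethanol vehicle, for 16 h. Firefly luciferase was normalized to the internal control; triplicate.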
# [5] = biological target: T3, Vitamin D3 receptor (Bos taurus, UniProt Q28037); experiment: Displacement of [3H]1,25-(OH)2D3 from bovine thymus vitamin D receptor
# T3 sequence (Q28037 whole entry): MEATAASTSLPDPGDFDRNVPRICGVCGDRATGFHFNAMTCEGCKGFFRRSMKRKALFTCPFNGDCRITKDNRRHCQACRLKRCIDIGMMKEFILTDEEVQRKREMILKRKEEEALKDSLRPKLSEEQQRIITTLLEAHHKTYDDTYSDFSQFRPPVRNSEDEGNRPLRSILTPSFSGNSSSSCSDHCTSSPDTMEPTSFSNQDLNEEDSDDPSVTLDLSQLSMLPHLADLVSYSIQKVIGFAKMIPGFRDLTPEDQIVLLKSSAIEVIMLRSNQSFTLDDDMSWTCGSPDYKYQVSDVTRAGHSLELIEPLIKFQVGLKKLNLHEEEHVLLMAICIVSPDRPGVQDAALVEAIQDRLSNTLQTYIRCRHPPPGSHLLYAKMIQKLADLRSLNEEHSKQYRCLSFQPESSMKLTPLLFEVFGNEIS
# How it was run: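 Bovine thymus VDR was dissolved in 0.05 M phosphate buffer, pH 7.4, with 0.3 M KCl and 5 mM DTT. Free ligand was removed with dextran-coated charcoal (20 min, 4 °C) and supernatant radioactivity counted. Nonspecific binding was subtracted; EC₅₀ came from dose-response curves; duplicate.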
# [6] = biological target: T1, Vitamin D3 receptor (Homo sapiens); experiment: Antagonist activity at full length human VDR expressed in african green monkey Cos7 cells overexpressing mouse osteopontin vitamin D-responsive element assessed as inhibition of 1,25-(OH)2D3-induced transcriptional activation after 16 hrs by dual luciferase reporter gene assay; format: functional, cell-based; settings: COS-7
# How it was run: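 Cos7 cells were transfected with full-length hVDR, the SPPx3-TK-Luc osteopontin VDRE reporter and pRL-CMV. Test ligands were given together with 10^-9 M 1,25-(OH)₂D₃ for 16 h. Dual luciferase signal was normalized to the sea pansy control, with activity at 10^-8 M 1,25-(OH)₂D₃ set as 1; triplicate.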
# [7] = tested on: HL-60; experiment: Induction of cell differentiation in human HL60 cells after 4 days by NBT reduction assay; format: functional, cell-based
# How it was run: (§3)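 HL-60 promyelocytic leukemia cells were plated at 2 × 10⁵ cells/plate in Eagle's modified medium. Compound was added at 10^-6, 10^-7 or 10^-8 M for 4 days. Differentiation was scored by nitro blue tetrazolium reduction.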
# [8] = biological target: T1, Vitamin D3 receptor (Homo sapiens); experiment: Antagonist activity at human VDR expressed in african green monkey COS7 cells overexpressing GAL4 response element assessed as RXRalpha recruitment by mammalian two hybrid assay; format: functional, cell-based; settings: COS-7
# [9] = tested on: HL-60; experiment: Inhibition of 1,25-(OH)2D3-induced cell differentiation in human HL60 cells after 4 days by NBT reduction assay; format: functional, cell-based; how it was run: as §3
# [10] = tested on: HL-60; experiment: Inhibition of 1,25-(OH)2D3-induced differentiation in human HL60 cells after 4 days by NBT reduction assay
# [11] = tested on: HEK293; experiment: Inhibition of 1,25-(OH)2D3-induced CYP24A1 mRNA expression in HEK293 cells after 24 hrs by real time PCR; format: functional, cell-based; settings: Homo sapiens
# How it was run: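 HEK293 cells were exposed to the indicated compound concentrations for 24 h. CYP24A1 mRNA was quantified by real-time RT-PCR against actin; triplicate.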
# [12] = tested on: HL-60; experiment: Inhibition of 1,25-(OH)2D3-induced cell differentiation in human HL60 cells assessed as morphological changes at 10^-6 M by Wright-Geimsa staining; format: functional, cell-based
# How it was run: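 HL-60 cells were stained with Wright-Giemsa and their morphology examined by light microscopy.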
# [13] = biological target: T1, Vitamin D3 receptor (Homo sapiens); experiment: Antagonist activity at human VDR expressed in african green monkey COS7 cells overexpressing GAL4 response element assessed as SRC1 peptide recruitment by mammalian two hybrid assay; format: functional, cell-based; settings: COS-7
# [14] = biological target: T1, Vitamin D3 receptor (Homo sapiens); experiment: Agonist activity at human VDR expressed in african green monkey COS7 cells overexpressing GAL4 response element assessed as SRC1 peptide recruitment by mammalian two hybrid assay; format: functional, cell-based; settings: COS-7
# [15] = biological target: T1, Vitamin D3 receptor (Homo sapiens); experiment: Agonist activity at full length human VDR expressed in african green monkey Cos7 cells overexpressing mouse osteopontin vitamin D-responsive element assessed as transcriptional activation after 16 hrs by dual luciferase reporter gene assay; format: functional, cell-based; settings: COS-7
# How it was run: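 COS-7 cells in DMEM with 5% FBS were lipofected with full-length pCMX-hVDR, the SPPx3-TK-Luc osteopontin VDRE reporter and pRL-CMV. After 8 h, ligand or ethanol vehicle was added for 16 h. Dual luciferase read-out was normalized to the internal control. Activity at 10^-8 M 1,25-(OH)₂D₃ was set as 1; triplicate.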
# [16] = biological target: T1, Vitamin D3 receptor (Homo sapiens); experiment: Agonist activity at human VDR expressed in african green monkey COS7 cells overexpressing GAL4 response element assessed as RXRalpha recruitment by mammalian two hybrid assay; format: functional, cell-based; settings: COS-7
# [17] = tested on: HEK293; experiment: Induction of CYP24A1 mRNA expression in HEK293 cells at 10^-6 M after 24 hrs by quantitative real time PCR; format: functional, cell-based; settings: Homo sapiens; how it was run: as §1
# [18] = tested on: T4, Vitamin D3 receptor (Homo sapiens), P11473 [H305A]; experiment: Agonist activity at full length human VDR H305A mutant expressed in african green monkey COS7 cells overexpressing mouse osteopontin vitamin D-responsive element assessed as transcriptional activation at 10^-6 M after 16 hrs by dual luciferase reporter gene assay; format: functional, cell-based; settings: COS-7; how it was run: as §2
# T4 sequence (whole entry): T1 sequence (whole entry) with H305A
SMILES,Activity [1],Activity [3],EC50 [5] [nM],Activity [6],Activity [2],Activity [7],other results
C=C1/C(=C\C=C2/CCC[C@]3(C)[C@@H]([C@@H](C)[C@@H](CCO)CCCC)CC[C@@H]23)C[C@@H](O)C[C@@H]1O,Dose-dependent effect,Dose-dependent effect,20,Dose-dependent effect,Active,inactive,Activity [4]: Active
C=C1/C(=C\C=C2/CCC[C@]3(C)[C@@H]([C@H](C)[C@H](CCCC)C[C@@H](O)C(C)C)CC[C@@H]23)C[C@@H](O)C[C@@H]1O,,,16,,,inactive,
C=C1/C(=C\C=C2/CCC[C@]3(C)[C@@H]([C@H](C)CCCC(C)(C)O)CC[C@@H]23)C[C@@H](O)C[C@@H]1O,,,,,,Active,Activity [12]: Active
C=C1/C(=C\C=C2/CCC[C@]3(C)[C@@H]([C@H](C)[C@H](CCCC)C[C@H](O)C(C)C)CC[C@@H]23)C[C@@H](O)C[C@@H]1O,Dose-dependent effect,Dose-dependent effect,3.4,Dose-dependent effect,Active,inactive,Activity [18]: Active

# Now from value to compound, other results behind:
Activity [1],Activity [3],EC50 [5] [nM],Activity [6],SMILES,Activity [2],Activity [7],other results
Dose-dependent effect,Dose-dependent effect,1.2,Dose-dependent effect,C=C1/C(=C\C=C2/CCC[C@]3(C)[C@@H]([C@H](C)[C@H](CCO)CCCC)CC[C@@H]23)C[C@@H](O)C[C@@H]1O,Active,inactive,Activity [8]: Active; Activity [9]: Active; Activity [10]: Active; Activity [11]: Dose-dependent effect; Activity [12]: Active; Activity [13]: Active
Dose-dependent effect,Dose-dependent effect,3.8,Dose-dependent effect,C=C1/C(=C\C=C2/CCC[C@]3(C)[C@@H]([C@H](C)[C@@H](CCCC)C[C@H](O)C(C)C)CC[C@@H]23)C[C@@H](O)C[C@@H]1O,Active,inactive,
,,11,,C=C1/C(=C\C=C2/CCC[C@]3(C)[C@@H]([C@H](C)[C@@H](CCO)CCCC)CC[C@@H]23)C[C@@H](O)C[C@@H]1O,,inactive,
,,20,,C=C1/C(=C\C=C2/CCC[C@]3(C)[C@@H]([C@H](C)[C@@H](CCCC)C[C@@H](O)C(C)C)CC[C@@H]23)C[C@@H](O)C[C@@H]1O,,,
,,2,,C=C1/C(=C\C=C2/CCC[C@]3(C)[C@@H]([C@@H](C)[C@H](CCO)CCCC)CC[C@@H]23)C[C@@H](O)C[C@@H]1O,,Active,Activity [14]: Active; Activity [15]: Active; Activity [16]: Active; Activity [17]: Active
